Measurements reported in ChEMBL document CHEMBL1153436, “2-Pyridyl P1'-substituted symmetry-based human immunodeficiency virus protease inhibitors (A-792611 and A-790742) with potential for convenient dosing and reduced side effects” (J Med Chem, 2009).

Assays:
[1] = system: Human immunodeficiency virus 1; assay: Antiviral activity against wild-type HIV1 pNL4-3 infected in human MT4 cells after 5 days by MTT assay in presence of 50% human serum; type: functional, organism-based; conditions: Human immunodeficiency virus 1, MT4, 120 h
[2] = system: Human immunodeficiency virus 1; assay: Antiviral activity against HIV1 bearing protease gene with A17 mutation infected in human MT4 cells after 5 days by MTT assay; type: functional, organism-based; conditions: Human immunodeficiency virus 1, MT4, 120 h
In short: (§1)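 HIV-1 A17 mutant clone carrying protease mutations L10F, V32I, M46I, I47V, Q58E and I84V, generated by in vitro serial passage under LPV/RTV. EC50 was determined in MT-4 cells. Wild-type reference strain was HIV-1 pNL4-3.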

[3] = system: Human immunodeficiency virus 1; assay: Fold resistance, ratio of EC50 for HIV1 bearing protease gene with A17 mutation to EC50 for wild-type HIV1 pNL4-3; type: functional; in short: as §1
[4] = system: Human immunodeficiency virus 1; assay: Antiviral activity against wild-type HIV1 pNL4-3 infected in human MT4 cells after 5 days by MTT assay; type: functional, organism-based; conditions: Human immunodeficiency virus 1, MT4, 120 h

Structure (SMILES)	EC50 [1]	EC50 [2]	Ratio EC50 [3]	EC50 [4]
COC(=O)N[C@H](C(=O)N[C@@H](Cc1ccc(-c2ccccn2)cc1)C[C@H](O)[C@H](Cc1ccccc1)NC(=O)[C@@H](N1CCN(Cc2ccc(F)cc2)C1=O)C(C)(C)C)C(C)(C)C	33 nM	42 nM	7	6 nM
COC(=O)N[C@H](C(=O)N[C@@H](Cc1ccc(-c2ccccn2)cc1)[C@@H](O)C[C@H](Cc1ccccc1)NC(=O)[C@@H](N1CCN(Cc2csc(C(C)C)n2)C1=O)C(C)(C)C)C(C)(C)C	13 nM	–	1	1 nM
COC(=O)N[C@H](C(=O)N[C@@H](Cc1ccc(-c2ccccn2)cc1)C[C@H](O)[C@H](Cc1ccccc1)NC(=O)[C@@H](N1CCN(Cc2csc(C)n2)C1=O)C(C)(C)C)C(C)(C)C	94 nM	–	1	10 nM
COC(=O)N[C@H](C(=O)N[C@H](Cc1ccc(-c2ccccn2)cc1)C[C@H](O)[C@H](Cc1ccccc1)NC(=O)[C@@H](N1CCN(Cc2cccc(C(C)C)n2)C1=O)C(C)(C)C)C(C)(C)C	105 nM	66 nM	4	15 nM
COC(=O)N[C@H](C(=O)N[C@H](Cc1ccc(-c2ccccn2)cc1)C[C@H](O)[C@H](Cc1ccccc1)NC(=O)[C@@H](N1CCN(Cc2csc(-c3cccnc3)n2)C1=O)C(C)(C)C)C(C)(C)C	15 nM	7 nM	4	2 nM
COC(=O)N[C@H](C(=O)N[C@H](Cc1ccc(-c2ccccn2)cc1)C[C@H](O)[C@H](Cc1ccccc1)NC(=O)[C@@H](N1CCN(Cc2cccc(C)n2)C1=O)C(C)(C)C)C(C)(C)C	27 nM	21 nM	4	5 nM
COC(=O)N[C@H](C(=O)N[C@@H](Cc1ccc(-c2ccccn2)cc1)C[C@H](O)[C@H](Cc1ccccc1)NC(=O)[C@@H](N1CCN(Cc2ccc(N)cc2)C1=O)C(C)(C)C)C(C)(C)C	63 nM	30 nM	3	10 nM
COC(=O)N[C@H](C(=O)N[C@@H](Cc1ccc(-c2ccccn2)cc1)C[C@H](O)[C@H](Cc1ccccc1)NC(=O)[C@@H](N1CCN(Cc2cccc(OC)c2)C1=O)C(C)(C)C)C(C)(C)C	65 nM	53 nM	4	14 nM
COC(=O)N[C@H](C(=O)N[C@@H](Cc1ccc(-c2ccccn2)cc1)C[C@H](O)[C@H](Cc1ccccc1)NC(=O)[C@@H](N1CCN(Cc2nc3ccccc3n2C)C1=O)C(C)(C)C)C(C)(C)C	346 nM	32 nM	<1	140 nM
COC(=O)N[C@H](C(=O)N[C@H](Cc1ccc(-c2ccccn2)cc1)C[C@H](O)[C@H](Cc1ccccc1)NC(=O)[C@@H](N1CCN(Cc2ccccc2)C1=O)C(C)(C)C)C(C)(C)C	43 nM	37 nM	3	11 nM
COC(=O)N[C@H](C(=O)N[C@@H](Cc1ccc(-c2ccccn2)cc1)C[C@H](O)[C@H](Cc1ccccc1)NC(=O)[C@@H](N1CCN(Cc2ccccc2C)C1=O)C(C)(C)C)C(C)(C)C	30 nM	72 nM	7	10 nM
COC(=O)N[C@H](C(=O)N[C@@H](Cc1ccc(-c2ccccn2)cc1)[C@@H](O)C[C@H](Cc1ccccc1)NC(=O)[C@@H](N1CCN(Cc2cccc(C)n2)C1=O)C(C)(C)C)C(C)(C)C	30 nM	–	1	5 nM
COC(=O)N[C@H](C(=O)N[C@@H](Cc1ccc(-c2ccccn2)cc1)[C@@H](O)C[C@H](Cc1ccccc1)NC(=O)[C@@H](N1CCN(Cc2ccccc2)C1=O)C(C)(C)C)C(C)(C)C	10 nM	4 nM	4	1 nM
COC(=O)N[C@H](C(=O)N[C@@H](Cc1ccc(-c2ccccn2)cc1)C[C@H](O)[C@H](Cc1ccccc1)NC(=O)[C@@H](N1CCN(Cc2ccccc2F)C1=O)C(C)(C)C)C(C)(C)C	36 nM	88 nM	–	11 nM
